According to ChEMBL document CHEMBL4513216, “Probing the Open Global Health Chemical Diversity Library for Multistage-Active Starting Points for Next-Generation Antimalarials” (ACS Infect Dis, 2020):

Test: Toxicity liver stage against HepG2, at 10uM
Format: cell-based
Parameters: test concentration 10 uM, cell line HepG2-A16-CD81EGFP
Details: human, HepG2-A16-CD81EGFP cells; read-out: INHIBITION
In short: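 Uninfected HepG2-A16-CD81EGFP cells, 3 × 10^3 per well, 1536-well, plated on prespotted compound at 10 μM final, parasite-free screening media added to match infected plates; puromycin 10 μM positive, DMSO 0.5% negative; run in parallel with 48 h PbLuc assay at 37 °C, 5% CO2; viability by CellTiter-Glo luminescence, normalized to controls.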

| SMILES | cytotoxicity at 10 µM [%] |
| --- | --- |
| CCOC(=O)[C@H]1[C@@H](O)C(=O)N(C)C12CCN(C(=O)CC(C)C)CC2 | -5.12 |
| Cn1ccc2c(C(=O)NCCCN3CCOCC3)cccc21 | -0.452 |
| CSCCC(C)(O)CNC(=O)Nc1ccccc1C (stereo not given) | -1.44 |
| CCOCC(=O)NCCc1nc(C2CC2)cc(C(F)(F)F)n1 | 1.01 |
| COC(=O)c1sccc1S(=O)(=O)N1CCC(Oc2cccc(C)n2)CC1 | 6.48 |
| Cc1cccnc1NC(=O)c1ccc(-n2cncn2)nn1 | -1.52 |
| Cc1cccc(CN2C[C@@H](NC(=O)C3CCC3)[C@H]3COC[C@H]32)n1 | 4.83 |
| O=C(c1ccnnc1)N1C[C@@H]2CN(c3ncccn3)C[C@@H]2C1 | 7.19 |
| Cn1ncc2c1C(COCC1CC1)CN(Cc1ccncc1)C2 (stereo not given) | 7.22 |
| CN(C)C(=O)C1OC2(CCN(C(=O)c3ccoc3)CC2)c2ccccc21 (stereo not given) | 5.63 |
| CCN(CC)C(=O)Cn1c(C)cc2nc(SC)n(CC(C)C)c(=O)c21 | -12.8 |
| COC[C@@]12CCO[C@@H]1CCN(C(=O)Cc1ccccc1F)C2 | -7.27 |
| CCCN(C(=O)CS(=O)(=O)c1ccccc1)c1cccc(C)c1 | 2.08 |
| O=C(O)Cn1nc(C2CC2)c2c(-c3ccco3)ccnc21 | -3.96 |
| Cn1nc(C(=O)N2CCCC2)c(F)c1NC(=O)Cc1ccccc1 | 1.41 |
| CCn1nccc1CNC(=O)C1CCCC1 | -18.5 |
| Cn1ccc(C(=O)N2CCCC2c2cc[nH]n2)n1 (stereo not given) | -1.26 |
| CC(C)C(=O)N1CCC(c2nc3ccccn3c2NC(C)(C)C)CC1 | 5.86 |
| CC(=O)N1CCC(CCc2ccnc(NC(=O)c3ccccn3)c2)CC1 | 0.15 |
| O=C(NCc1ccccc1)C1CN(c2ccccn2)CCO1 (stereo not given) | -2.44 |
| O=C(CCn1c(C(F)F)cc2cccnc21)NC1CC1 | -1.71 |
| Cc1cc(C)nc(C2CCN(C(=O)CCn3nnc4ccccc43)C2)n1 (stereo not given) | -0.834 |

| SMILES | cytotoxicity at 10 µM [%] |
| --- | --- |
| O=C(c1cccc2cccnc12)N1CC[C@@]2(CCCO2)[C@@H](O)C1 | -23.8 |
| Cc1nc(C2CCCN2C(=O)Cc2ccc3c(c2)OCO3)nc(O)c1C (stereo not given) | -34.9 |
| Nc1cncc(C(=O)N2Cc3ccccc3OC3(CCOCC3)C2)c1 | 11.9 |
| CC(=O)N1CCC(c2nccnc2Nc2ncc(C)s2)CC1 | 10.1 |
| O=C(Cc1ccsc1)N1CCOC(c2nc(-c3ncccn3)no2)C1 (stereo not given) | -7.83 |
| CNc1ncc(CN2CCC(c3nnsc3S(C)(=O)=O)CC2)cn1 | -0.085 |
| COc1ccc(CN2CCC(c3cc(O)nc(C)n3)C2)c(F)c1 (stereo not given) | 0.442 |
| Cc1nc(C2CCN(S(=O)(=O)c3ccc(Cl)cc3)CC2)n[nH]1 | 10.6 |
| Cc1oc(-c2ccco2)nc1CN1CCc2cnc(C(C)C)nc2C1 | 0.0371 |
| CSc1c[nH]nc1NS(=O)(=O)c1cc(F)ccc1Cl | -7.23 |
| Cc1cnn(CC(C)Nc2nc3ccccc3o2)c1 (stereo not given) | -9.49 |
| c1cc(NCc2ccsc2)cc(-c2nnc[nH]2)c1 | -54.5 |
| CC(C)N(C(=O)Cn1cc(Cl)cn1)c1ccccc1 | -1.18 |
| COc1cccnc1NC(=O)COC1CCCC1 | 8.06 |
| N#CCCN(Cc1cccnc1)C(=O)c1ccn(-c2ccccc2)n1 | 13.9 |
| Cc1nc(C)c(S(=O)(=O)NC(=O)c2ccsc2)s1 | -6.85 |
| CCCc1noc(C(C)S(=O)(=O)Cc2nc(C3CC3)no2)n1 (stereo not given) | -9.02 |
| Cc1oc(NC(=O)C(C)N2CCN(CCO)CC2)c(C#N)c1C (stereo not given) | -13.6 |
| CCCn1cc(NC2CCSCC2)cn1 | -1.88 |
| CCOC(=O)N1CCN(C(=O)C2CC(=O)N(c3ccccc3Br)C2)CC1 (stereo not given) | -7.22 |
| Cc1nnc(CN(C)C2CCN(CCc3cccs3)C2)n1C (stereo not given) | -3.67 |
| CNS(=O)(=O)CC1CCCN1C(=O)c1ccc2cc[nH]c2c1 (stereo not given) | -0.651 |

| SMILES | cytotoxicity at 10 µM [%] |
| --- | --- |
| O=c1c2cccnc2cnn1CC(O)c1ccc(Br)cc1 (stereo not given) | -2.59 |
| CCc1noc(CS(=O)(=O)CC=C(C)C)n1 | 5.41 |
| O=S(=O)(NCc1cccnc1OC1CCCC1)N1CCCCC1 | -3.82 |
| Cc1nc2n(n1)CC(NCC(=O)N(C)Cc1cccs1)CC2 (stereo not given) | -0.189 |
| CNC(=O)C(C)(C)CNC(=O)Nc1ccncc1C | -12.1 |
| O=C1CC(N(C(=O)CCc2cc(F)ccc2F)C2CC2)C(=O)N1 (stereo not given) | 3.62 |
| COCc1cc(N(CC(F)F)C2CC2)n2ncnc2n1 | -3.94 |
| Cc1ccc(-c2nnc(C(C)N3CCc4cncnc4C3)o2)cc1 (stereo not given) | 0.776 |
| Cc1nc(CN(C)c2cc(N3CCCC3CO)ncn2)cs1 (stereo not given) | 4.53 |
| Cn1cc(CNc2cnn(CC3CCCO3)c2)c(-c2ccncc2)n1 (stereo not given) | 4.4 |
| COc1ccc(CNC2CCN(c3ccccc3)C2)c(OC)c1OC (stereo not given) | 7.49 |
| CC(C)C(C(=O)N1CCCN(Cc2cnn(C)c2)CC1)n1cncn1 (stereo not given) | -4.52 |
| CO[C@H]1CO[C@@]2(CCCN(C(=O)C3CC=CC3)C2)C1 | -98.6 |
| Cc1cc(C(=O)N2CCC[C@]3(C[C@@H](OCC4CC4)CO3)C2)no1 | -78.9 |
| Cc1csc2ncc(-c3ccnc(N4CCCC[C@@H]4CO)n3)c(=O)n12 | 9.12 |
| O=C(c1cnc(-c2cccnc2)nc1)N1CCC(c2ccncc2)CC1 | -13.7 |
| CCCc1nnc2sc(C3CCN(CC)CC3)nn12 | 4.6 |
| Cc1ccccc1CN1CCN(C(=O)CCn2ccccc2=O)CC1 | 3.57 |
| Cn1c(CN2CCCC(Cn3cc(CCO)nn3)C2)cc2ccccc21 (stereo not given) | -0.849 |
| Cn1cc(Cl)c(CN2CCCC(Cn3cc(CO)nn3)C2)n1 (stereo not given) | 1.18 |
| CCc1ncc(C(=O)N(C)C(C)c2ccc3c(c2)OCCO3)cn1 (stereo not given) | -2.96 |
| CCn1c(C2CCN(C(=O)c3cc(CC(C)C)on3)CC2)nn(C)c1=O | -3.89 |

| SMILES | cytotoxicity at 10 µM [%] |
| --- | --- |
| CC(C)Oc1ccc2c(NC(=O)[C@H](C)O)nn(CC(F)(F)F)c2c1 | -4.87 |
| OC1CCCN(CCNc2ncc(Cl)cc2F)C1 (stereo not given) | 8.81 |
| CCc1nc(C)sc1CN1CC[C@@](O)(CCOC)[C@H](C)C1 | -1.18 |
| Cc1ccc(F)c(C(=O)N2C[C@@H](C(=O)O)[C@H](c3ccncc3)C2)c1Cl | -2.37 |
| CCCN1CCN(C(=O)c2ccnc(N)c2)[C@H]2CS(=O)(=O)C[C@H]21 | 2.77 |
| Cc1c(C(=O)N(C)c2ccccc2)cccc1N(C)S(C)(=O)=O | 6.36 |
| COc1ccc(CNC(=O)CCN2CCOC(C(F)(F)F)C2)cc1 (stereo not given) | 4.3 |
| CCC(Oc1ccc(N(C)S(C)(=O)=O)cc1)C(=O)N(C)C (stereo not given) | -4.97 |
| Cc1ncccc1OC1(C(=O)NCCCN2CCOCC2)CCNCC1 | -10.8 |
| CC(C)C(=O)N1CCN(C(=O)c2cc(C(C)C)on2)[C@H]2CS(=O)(=O)C[C@H]21 | -19 |
| CCc1cc(O)nc(C2CCCN2C(=O)c2cccnc2)n1 (stereo not given) | -1.54 |
| Cc1ncc2c(n1)CN(Cc1nnc(-c3ccccc3)o1)CC2 | -9.77 |
| Cc1nc(C)n(CC2CN(Cc3cscn3)CCO2)n1 (stereo not given) | -4.22 |
| COCCNC(=O)Nc1ccc(-n2cncn2)c(C(F)(F)F)c1 | -5.92 |
| Fc1ccc(-c2cnc(CN3CCn4c(nnc4C4CC4)C3)o2)cc1 | -13.4 |
| CN(C)C(=O)CS(=O)(=O)Cc1cc(Cl)c2c(c1)OCCCO2 | -5.08 |
| COc1ccc(OCCCNC(=O)NCc2csc(C)n2)cc1 | -7.54 |
| CCc1cccc(N2CCC(NC(=O)c3ccc(=O)[nH]n3)CC2)c1 | 5.8 |
| CNC(=O)NC(=O)Cn1cc(-c2ccccc2)cn1 | 3.37 |
| CCc1nccn1C1CCCN(C(=O)Cc2cn3ccccc3n2)C1 (stereo not given) | -2.72 |
| Cc1cnn(CC2CCCN2C(=O)c2nccc3ccccc23)c1 (stereo not given) | -2.14 |
| CNS(=O)(=O)c1ccc(CNC(=O)NCC2CCOC2)cc1 (stereo not given) | -2.65 |

| SMILES | cytotoxicity at 10 µM [%] |
| --- | --- |
| COCC1CN(Cc2ccsc2)Cc2nn(C)cc21 (stereo not given) | 5.15 |
| CN1CCO[C@@H]2CN(S(=O)(=O)c3ccccc3F)CC[C@@H]2C1 | 1.35 |
| CNC(=O)[C@H]1C[C@@H]2CN(Cc3c(C)noc3C)C[C@@H]2N1C(C)=O | -108 |
| COc1cccc(CN2CCCC(c3nn(C)c4nccnc34)C2)c1 (stereo not given) | -11.2 |
| CNC(=O)[C@H]1C[C@@H]2CCN(c3nnc(C)s3)C[C@@H]2O1 | -75.7 |
| O=C(Nc1cccc(CNCc2ccsc2)c1)C1CC1 | -10.7 |
| OCCN1CC2(CCN(c3ccccc3)C2)C1 | 0.234 |
| O=C1N(CC2CC2)CCC12CCN(CC1CC1)CC2 | 7.07 |
| CC(C)c1nn(C)c(N(C)C)c1CNCc1cccc(CN(C)C)c1 | -4.22 |
| COc1cc(CNCC(O)c2ccc(C)cc2)cc2c1OCCO2 (stereo not given) | -6.61 |
| c1cncc(COC[C@@H]2CCC[C@]23CNCCO3)c1 | -96.1 |
| CN(C)CC(=O)N1CCOC2(CCCN(c3ncccc3F)C2)C1 (stereo not given) | -9.84 |
| OCCOCc1ncn2c1CN(Cc1cccs1)CCC2 | -82.9 |
| O=C(O)CC1CN(Cc2ccccc2)CCO1 (stereo not given) | 6.54 |
| CC(C)Nc1nc2c(c(N(C)C)n1)CCN(Cc1nccn1C)CC2 | 1.35 |
| O=C([C@H]1C[C@H]2OCC[C@H]2N(C(=O)c2ccccn2)C1)N1CCCCO1 | 13.1 |
| Cc1cc(CN2C[C@@H]3COC[C@H](C(=O)N4CCCCO4)[C@@H]3C2)no1 | -77.9 |
| COCC1CC2(CCN(Cc3cccnc3)CC2)CN1c1ncccn1 (stereo not given) | 3.71 |
| CC1c2ncc(COCC3CC3)n2CCN1C (stereo not given) | 7.83 |
| COc1ccccc1CCNC(=O)C1CCC(Cn2cnnn2)CC1 (stereo not given) | 1.61 |
| Cc1cc(C)cc(N2CCN(C(=O)CCN3C[C@H]4CC[C@@H]3C4)CC2=O)c1 | -4.76 |
| C=c1ncsc1=C1NN=C(C2CCCN2C(=O)CCn2ccc(C)n2)O1 (stereo not given) | 1.66 |
